One test relates to SK-OV-3. Description: In vitro inhibitory concentration against SKOV3 cell line in MTT assay was determined after 3 days incubation. The class given is functional, cell-based. Particulars: Homo sapiens, SK-OV-3, 72 h. The gist of the method: (§1)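 MTT viability read-out in 96-well format, per Mosmann's method. Values are means of three experiments.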
On the technique in general: Formazan colour is commonly taken as a measure of viable cells.

The test system of another test is U373 MG. Description: In vitro inhibitory concentration against U373MG cell line in MTT assay was determined after 3 days incubation. Format: functional, cell-based, U-373MG ATCC. Particulars: Homo sapiens, 72 h. In outline: as §1
The subject of the next test is PC-3. As to the kind of experiment: In vitro inhibitory concentration against PC-3 cell line in MTT assay was determined after 3 days incubation. Format: functional, cell-based. Conditions: Homo sapiens, PC-3, 72 h. In outline: as §1

One may read the IC50 as the concentration that gives 50% inhibition. High values mean weaker potency, low ones greater potency. Consider `O=C(O[C@@H]1Cc2c(O)cc(O)cc2O[C@@H]1c1ccc(O)c(O)c1)c1cc(O)c(O)c(O)c1` [EPICATECHIN GALLATE], for which the IC50 in the test with SK-OV-3 worked out at 185 µM; in the test on U373 MG, 157 µM; with PC-3 it was 168 µM.

As to `Oc1cc(O)c2c(c1)O[C@H](c1ccc(O)c(O)c1)[C@H](O)C2` [(-)-EPICATECHIN], the IC50 in the test on SK-OV-3, in the test with U373 MG and in the test with PC-3 was above 500 µM in each case.

Consider `O=C(O[C@@H]1Cc2c(O)cc(O)cc2O[C@@H]1c1ccc(O)c(O)c1)c1ccc(OC(F)(F)F)cc1`, for which the IC50 worked out at 47.3 µM with SK-OV-3, 50.3 µM in the test with U373 MG and 45.2 µM in the test on PC-3.

For `O=C(O[C@@H]1Cc2c(O)cc(O)cc2O[C@@H]1c1ccc(O)c(O)c1)c1cc(F)cc(F)c1`, the IC50 in the test on SK-OV-3 amounted to 78.2 µM; in the test on U373 MG, 64.5 µM; with PC-3, 58.7 µM.

For the molecule `COc1cc(CO[C@@H]2Cc3c(O)cc(O)cc3O[C@@H]2c2ccc(O)c(O)c2)cc(OC)c1OC`, the IC50 in the test on SK-OV-3 turned out to be 38.2 µM; with U373 MG, 29.8 µM; in the test on PC-3, 32.5 µM.

For the molecule `O=C(O[C@@H]1Cc2c(O)cc(O)cc2O[C@@H]1c1ccc(O)c(O)c1)c1cc(F)c(F)c(F)c1`, the results for the IC50 in the test with SK-OV-3, in the test with U373 MG and in the test on PC-3 were 61 µM, 59.2 µM and 71.9 µM, respectively.

With `COc1cc(C(=O)O[C@@H]2Cc3c(O)cc(O)cc3O[C@@H]2c2ccc(O)c(O)c2)cc(OC)c1OC`, the results for the IC50 in the test on SK-OV-3, in the test with U373 MG and with PC-3 were 50.1 µM, 57.2 µM and 51.3 µM, respectively.

For the origin of these results see ChEMBL document CHEMBL1137907, “Anticancer activity of 3-O-acyl and alkyl-(-)-epicatechin derivatives” (Bioorg Med Chem Lett, 2004).
